Key:
Format in all cases: functional
[1] = Cytotoxicity against human SF295 cells after 48 hrs by SRB assay; conditions: SF-295, 48 h
Method in brief: (§1)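 NCI-60 five-dose screen: compounds dissolved in DMSO/H2O, tested at five 10-fold dilutions (10^-4 to 10^-8 M) for 48 h. Growth measured by sulforhodamine B optical density at time zero and after 48 h drug or vehicle exposure. Percentage growth calculated relative to control. GI50 is the molar concentration giving 50% reduction in net cell growth versus day-0 cell numbers.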

[2] = Cytotoxicity against human SF539 cells after 48 hrs by SRB assay; conditions: SF-539, 48 h; method in brief: as §1
[3] = Cytotoxicity against human SNB19 cells after 48 hrs by SRB assay; conditions: SNB-19, 48 h; method in brief: as §1
[4] = Cytotoxicity against human SNB75 cells after 48 hrs by SRB assay; conditions: SNB-75, 48 h; method in brief: as §1
U-251 = assay: Cytotoxicity against human U251 cells after 48 hrs by SRB assay; conditions: U-251, 48 h
Method in brief: (§2)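 NCI-60 five-dose screen. Compounds dissolved in DMSO/H2O and tested at five 10-fold dilutions (10^-4 to 10^-8 M) for 48 h. Growth read by sulforhodamine B optical density at time zero and after 48 h of exposure to compound or vehicle. Percent growth calculated against control. GI50 is the molar concentration giving 50% reduction in net cell growth relative to cell number on day 0.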

[5] = Cytotoxicity against human LOXIMVI cells after 48 hrs by SRB assay; conditions: LOX IMVI; method in brief: as §1
M14 = assay: Cytotoxicity against human M14 cells after 48 hrs by SRB assay; conditions: M14, 48 h; method in brief: as §1
MDA-MB-435 = assay: Cytotoxicity against human MDA-MB-435 cells after 48 hrs by SRB assay; conditions: MDA-MB-435, 48 h; method in brief: as §1
SK-MEL-2 = assay: Cytotoxicity against human SK-MEL-2 cells after 48 hrs by SRB assay; conditions: SK-MEL-2, 48 h; method in brief: as §1
SK-MEL-28 = assay: Cytotoxicity against human SK-MEL-28 cells after 48 hrs by SRB assay; conditions: SK-MEL-28, 48 h; method in brief: as §1
SK-MEL-5 = assay: Cytotoxicity against human SK-MEL-5 cells after 48 hrs by SRB assay; conditions: SK-MEL-5, 48 h; method in brief: as §1
[6] = Cytotoxicity against human UACC257 cells after 48 hrs by SRB assay; conditions: UACC-257, 48 h; method in brief: as §2
[7] = Cytotoxicity against human UACC62 cells after 48 hrs by SRB assay; conditions: UACC-62, 48 h; method in brief: as §2
[8] = Cytotoxicity against human OVCAR3 cells after 48 hrs by SRB assay; conditions: OVCAR-3, 48 h; method in brief: as §1
[9] = Cytotoxicity against human OVCAR4 cells after 48 hrs by SRB assay; conditions: OVCAR-4, 48 h; method in brief: as §1
[10] = Cytotoxicity against human OVCAR5 cells after 48 hrs by SRB assay; conditions: OVCAR-5, 48 h; method in brief: as §1
[11] = Cytotoxicity against human OVCAR8 cells after 48 hrs by SRB assay; conditions: OVCAR-8, 48 h; method in brief: as §1
[12] = Cytotoxicity against human NCI-ADR-RES cells after 48 hrs by SRB assay; method in brief: as §1
[13] = Cytotoxicity against human SKOV3 cells after 48 hrs by SRB assay; conditions: SK-OV-3, 48 h; method in brief: as §1
786-0 = assay: Cytotoxicity against human 786-0 cells after 48 hrs by SRB assay; conditions: 786-0, 48 h; method in brief: as §1
A498 = assay: Cytotoxicity against human A498 cells after 48 hrs by SRB assay; conditions: A498, 48 h; method in brief: as §1
ACHN = assay: Cytotoxicity against human ACHN cells after 48 hrs by SRB assay; method in brief: as §1
[14] = Cytotoxicity against human Caki1 cells after 48 hrs by SRB assay; conditions: CAKI-1, 48 h; method in brief: as §1
[15] = Cytotoxicity against human RXF393 cells after 48 hrs by SRB assay; conditions: RXF 393, 48 h; method in brief: as §1
SN12C = assay: Cytotoxicity against human SN12C cells after 48 hrs by SRB assay; method in brief: as §1
[16] = Cytotoxicity against human TK10 cells after 48 hrs by SRB assay; conditions: TK-10, 48 h; method in brief: as §2
[17] = Cytotoxicity against human UO31 cells after 48 hrs by SRB assay; conditions: UO-31, 48 h; method in brief: as §2
[18] = Cytotoxicity against human PC3 cells after 48 hrs by SRB assay; conditions: PC-3, 48 h; method in brief: as §1

SMILES: COc1cc(-c2n[nH]nc2-c2c[nH]c3ccccc23)cc(OC)c1OC
- GI50 [1]: 32 nM
- GI50 [2]: 31 nM
- GI50 [3]: 61 nM
- GI50 [4]: 30 nM
- GI50 (U-251): 59 nM
- GI50 [5]: 71 nM
- GI50 (M14): 36 nM
- GI50 (MDA-MB-435): 14 nM
- GI50 (SK-MEL-2): 30 nM
- GI50 (SK-MEL-28): 112 nM
- GI50 (SK-MEL-5): 43 nM
- GI50 [6]: 13900 nM
- GI50 [7]: 43 nM
- GI50 [8]: 33 nM
- GI50 [9]: 1160 nM
- GI50 [10]: 381 nM
- GI50 [11]: 1160 nM
- GI50 [12]: 34 nM
- GI50 [13]: 42 nM
- GI50 (786-0): 35 nM
- GI50 (A498): 35 nM
- GI50 (ACHN): 43 nM
- GI50 [14]: 44 nM
- GI50 [15]: 164 nM
- GI50 (SN12C): 1390 nM
- GI50 [16]: 1390 nM
- GI50 [17]: 87 nM
- GI50 [18]: 44 nM
